Reference: PMC8158046 (Oncoimmunology, 2021)
Positions of bridges follow the written chain, without caps; N, C: chain ends. Chains are numbered I, II in the order given. No end group written: not given here.

Legend:
[1] = test system: MCF-10A normal breast cells; assay: MCF-10A cell killing by FACS; format: cell-based, human; conditions: for spontaneous cell apoptosis (killing) of MCF-10A cells: 10 μg/ml, 4–6 days, PBMC+MCF-10A, N = 3, mean ± SD
Summary of the method: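 MCF-10A cells were co-cultured with donor PBMCs (2x10^6/ml) plus test compound or scrambled peptide at 37°C, 5% CO2. Adherent cells were then detached. Anti-CD45 staining was used to exclude leukocytes, and apoptosis in the gated CD45-negative cells was measured by Annexin V/PI flow cytometry.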

[2] = test system: MDA-MB-231 cells; assay: Tumor cell density by inverted microscope, MDA-MB-231; format: cell-based, human; conditions: 10 μg/ml; for effect on MDA-MB-231 tumor cells in the absence of PBMCs: monolayer without PBMC, microscope
Summary of the method: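 Tumor cells (MDA-MB-231 or MDA-MB-468, 4x10^5/2 ml) were plated overnight, then cultured with or without donor PBMCs (2x10^6/ml). Test compound or scrambled peptide was added at 10 µg/ml at 37°C, 5% CO2. Wells were washed once with PBS and cell density was documented by inverted light microscopy.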

[3] = molecular target: T1, CD45 receptor (Homo sapiens, UniProt P08575); format: cell-based; conditions: CD45 blocked with monoclonal antibody and blocking peptide, n = 5
T1 sequence (P08575 195-577 limits assumed): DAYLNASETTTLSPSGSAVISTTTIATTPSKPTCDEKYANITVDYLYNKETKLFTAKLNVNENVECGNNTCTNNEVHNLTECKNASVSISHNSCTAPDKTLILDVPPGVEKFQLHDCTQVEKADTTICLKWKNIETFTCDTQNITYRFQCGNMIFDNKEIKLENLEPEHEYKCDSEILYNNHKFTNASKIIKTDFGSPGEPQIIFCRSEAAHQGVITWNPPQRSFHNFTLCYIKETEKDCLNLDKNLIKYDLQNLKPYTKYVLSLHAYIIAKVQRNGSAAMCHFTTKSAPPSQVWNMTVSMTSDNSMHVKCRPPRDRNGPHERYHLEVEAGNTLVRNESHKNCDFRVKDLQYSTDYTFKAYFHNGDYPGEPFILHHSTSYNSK

[4] = molecular target: T2, CD45 receptor (Homo sapiens, UniProt P08575); format: in vitro ADME; conditions: 1.5 μM C24D, 3 hours after adding, ELISA read-out
T2 sequence (P08575 26-1306): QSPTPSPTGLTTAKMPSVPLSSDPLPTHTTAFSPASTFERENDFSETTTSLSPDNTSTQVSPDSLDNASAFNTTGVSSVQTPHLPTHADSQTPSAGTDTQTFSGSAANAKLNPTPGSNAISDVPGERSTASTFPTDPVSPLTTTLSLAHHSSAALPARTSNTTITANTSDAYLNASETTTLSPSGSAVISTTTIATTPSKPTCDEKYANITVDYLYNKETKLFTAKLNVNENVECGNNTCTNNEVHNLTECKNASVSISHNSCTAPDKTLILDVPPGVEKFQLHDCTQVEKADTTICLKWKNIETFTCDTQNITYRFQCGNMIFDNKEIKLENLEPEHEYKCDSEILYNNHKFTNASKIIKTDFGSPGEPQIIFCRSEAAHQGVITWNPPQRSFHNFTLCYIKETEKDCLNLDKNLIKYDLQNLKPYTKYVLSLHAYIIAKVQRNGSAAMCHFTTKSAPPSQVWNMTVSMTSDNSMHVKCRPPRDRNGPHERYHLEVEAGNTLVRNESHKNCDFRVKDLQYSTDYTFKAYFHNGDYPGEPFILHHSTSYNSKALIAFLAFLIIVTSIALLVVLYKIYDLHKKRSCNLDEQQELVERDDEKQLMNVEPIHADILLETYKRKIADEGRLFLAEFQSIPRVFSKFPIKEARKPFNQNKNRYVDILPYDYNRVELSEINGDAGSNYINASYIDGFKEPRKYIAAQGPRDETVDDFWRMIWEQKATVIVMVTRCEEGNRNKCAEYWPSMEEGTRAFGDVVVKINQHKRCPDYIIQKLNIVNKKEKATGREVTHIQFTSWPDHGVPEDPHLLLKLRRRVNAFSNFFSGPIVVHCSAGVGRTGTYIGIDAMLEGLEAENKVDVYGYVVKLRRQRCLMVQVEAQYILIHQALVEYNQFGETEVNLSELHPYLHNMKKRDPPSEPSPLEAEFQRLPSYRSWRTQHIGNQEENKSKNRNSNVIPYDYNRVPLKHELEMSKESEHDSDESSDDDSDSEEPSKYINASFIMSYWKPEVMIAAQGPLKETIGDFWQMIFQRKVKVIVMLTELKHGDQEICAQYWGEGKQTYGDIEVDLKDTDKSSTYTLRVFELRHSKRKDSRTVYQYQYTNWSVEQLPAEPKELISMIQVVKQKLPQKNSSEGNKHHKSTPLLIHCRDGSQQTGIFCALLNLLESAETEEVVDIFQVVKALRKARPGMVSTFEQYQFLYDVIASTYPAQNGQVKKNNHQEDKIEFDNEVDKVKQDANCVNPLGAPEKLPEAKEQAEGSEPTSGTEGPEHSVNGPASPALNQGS

[5] = test system: MDA-MB-231 xenograft; assay: MDA-MB-231 tumor xenograft in nude mice given human PBMCs; format: in vivo, BALB/C nude mice; conditions: for increase in human IFN-γ secretion in serum versus S-C24D group: 13 days after PBMC administration, p <0.05
Summary of the method: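 Female BALB/c nude mice (5–6 weeks) received 4x10^6 MDA-MB-231 cells s.c. in the right flank. At ~100 mm3 (day 6) they were randomized. Human PBMCs from 2 female donors were pre-incubated 5 min with test compound, scrambled peptide or PBS, then given IV. Treatment (60 or 300 µg/mouse in 200 µl PBS) followed IV twice weekly for 2 weeks. At 13 days, serum human IFNγ was measured. Paraffin tumor sections (pH 6 retrieval) were immunostained for CD45, activated CD56, CD8 and cleaved caspase-3, and 5 fields/slide on 5 slides were quantified.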

[6] = test system: PBMCs co-cultured with MDA-MB-231; assay: Cytokine secretion by ELISA in supernatants of PBMC/MDA-MB-231 co-cultures; format: cell-based, human
Summary of the method: (§1)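 Target cells (MDA-MB-231, MDA-MB-468 or DMEM/10% FCS-grown MCF-10A; 4x10^5/2 ml) were plated overnight. PBMCs (2x10^6/ml, RPMI with 5% AB serum) were added, with test compound added at once (0.1–60 µg/ml) and scrambled peptide as control, at 37°C, 5% CO2. Supernatants were cleared (1200 rpm, 10 min) and stored at −80°C. IFNγ, TNFα, IL-2 and IL-1β were measured by ELISA.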

[7] = test system: PBMCs co-cultured with MCF-10A; assay: Cytokine secretion in co-cultures of MCF-10A normal breast cells and PBMCs; format: cell-based, human; conditions: MCF-10A/PBMC co-culture after C24D, n = 3
Summary of the method: as §1

[8] = test system: PBMCs from healthy female donors co-cultured with MDA-MB-231; assay: FACS of activated PBMC sub-populations in co-cultures with MDA-MB-231; format: cell-based, human
Summary of the method: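 Lymphocytes were recovered from tumor/PBMC co-cultures; samples with >98% CD45+ cells were used. Cells (0.5x10^6/50 µl PBS) were stained for CD4, CD8, CD56, NKG2D, CD14, CD69, CD57 and CD137. Gated live cells were analysed by flow cytometry; mean ± SD reported, ANOVA with Tukey-Kramer.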

[9] = test system: CD45 signaling pathway; assay: Protein phosphorylation by western blot in fresh PBMCs from TNBC patients; format: cell-based, human; conditions: fresh PBMCs from 5 TNBC patients, C24D 5 to 60 minutes, mean ± SD
Summary of the method: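 PBMCs were lysed in buffer containing phosphatase inhibitors (NaF, Na3VO4, β-glycerophosphate), freeze-thawed once and cleared at 14,000 rpm. Lysates were run on 10% SDS-PAGE and blotted for phospho-Lck Y505, phospho-Lck Y394, phospho-VAV-1 Y174 and phospho-ZAP70 Y493, with GAPDH as loading control. Bands were quantified by infrared imaging, normalized to control, and reported as mean ± SD.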

[10] = molecular target: T1, CD45 receptor; assay: FACS analysis of C24D binding to PBMC sub-populations
[11] = test system: CD45 signaling pathway; assay: CD45 signal transduction by western blot, PBMC/MDA-MB-231 co-cultures; format: cell-based, human; conditions: 10 µg/ml, n = 9, p <0.27
[12] = Stability in human whole blood; format: in vitro ADME
[13] = test system: CD45 signaling pathway; format: cell-based, human; conditions: incubated with C24D for 5 to 24 hours, 5 separate experiments
[14] = test system: CD45 signaling pathway; assay: CD45 signal transduction by intracellular FACS, PBMC/MDA-MB-231 co-cultures; format: cell-based, human; conditions: PBMCs co-cultured with MDA-MB-231 for 24hs, C24D for 15 minutes
Summary of the method: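 PBMCs (2x10^6/ml, RPMI with 5% AB serum) were co-cultured for 24 h at 37°C, 5% CO2 with MDA-MB-231 cells pre-plated overnight (4x10^5/2 ml). Test compound was then added for 15 minutes. Phosphorylation was read by FACS in live PBMCs and normalized to the scrambled-peptide control.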

[15] = 10 μg/ml C24D added to co-cultures
[16] = 10 μg/ml C24D, PBMCs from 11 healthy female donors, mean ± SD

CG-PPRIHPLKRISRTRLPRLHRPFHIS [S-C24D, reference compound]
spontaneous cell apoptosis (killing) of MCF-10A cells [1]: 7.25 ± 2.34%
effect on MDA-MB-231 tumor cells in the absence of PBMCs [2]: no effect
IFN-γ in supernatants of co-cultures with blocked CD45 receptor [3]: 108 ± 20 pg/mL

I: CGHHLLRPRRRKRPHSIPTPILIFRSP / II: CGHHLLRPRRRKRPHSIPTPILIFRSP (disulfide I:1-II:1) [C24D]
decrease of binding to CD45 in the presence of human plasma [4]: 20%
spontaneous cell apoptosis (killing) of MCF-10A cells [1]: 6.47 ± 0.94%
killing in MCF-10A and PBMCs co-cultures ([1]; treatment with C24D): failed to induce killing
tumor cell apoptosis (Cleaved Caspase-3 immunofluorescence) ([5]; 60 μg (p <0.0013) and 300 μg (p <0.049) per mouse): significant increase
increase in human IFN-γ secretion in serum versus S-C24D group ([5]; 60 μg per mouse): 68%
increase in human IFN-γ secretion in serum versus S-C24D group ([5]; 300 μg per mouse): 82%
infiltration of human CD45+ cells in the tumor (immunofluorescence) ([5]; 60 and 300 μg doses vs S-C24D, p <0.015 and p <0.023): significantly induced
tumor-infiltrating NK (activated CD56+) cells (immunofluorescence) ([5]; 60 or 300 μg per mouse, p <0.011 and p <0.042): significant increase
tumor-infiltrating human CD8 T cells (immunofluorescence) ([5]; 60 or 300 μg per mouse, p <0.07 and p <0.1): non-significant
increase in secretion of IL-2 ([6]; C24D 4–6 days, MDA-MB-231/PBMC co-cultures, n = 7, p < 0.0007): 92.2%
increase in secretion of TNF-α ([6]; C24D 4–6 days, MDA-MB-231/PBMC co-cultures, n = 7, p < 0.04): 98%
increase in secretion of IFN-γ ([6]; C24D 4–6 days, MDA-MB-231/PBMC co-cultures, n = 8, p <0.03): 90%
cytokine secretion (IFNγ, IL-2, TNFα, IL-1β) in PBMCs alone ([6]; C24D added to PBMCs alone, no tumor cells): No effect
secretion of IL-1β by monocytes ([6]; C24D added to co-cultures): non-significant effect
TNF-α concentration [7]: 5.6 ± 0.2 pg/mL
CD57 expression [8, 15]: not influenced
percentage of NKG2D+ and CD45RO+ cells [8, 15]: not influenced
percentage of CD4+/CD69+ cells [8, 16]: 4.1 ± 1.58%
percentage of CD8+/CD69+ cells [8, 16]: 33.23%
tumor apoptosis seen by microscope in PBMC/MDA-MB-231 co-cultures ([2]; PBMCs from healthy donors): massive tumor apoptosis
effect on MDA-MB-231 tumor cells in the absence of PBMCs [2]: no effect
IFN-γ in supernatants of co-cultures with blocked CD45 receptor [3]: 107 ± 27 pg/mL
phosphorylation of Lck Y394 after addition of C24D, normalized to control [9]: 117.4 ± 36.2%
phosphorylation of Lck Y505 after addition of C24D, normalized to control [9]: 79.2 ± 3.6%
phosphorylation of VAV-1 after addition of C24D, normalized to control [9]: 88.4 ± 26.9%
phosphorylation of ZAP70 Y493 after addition of C24D, normalized to control [9]: 116.4 ± 10.4%
percentage of C24D binding to CD16 after exposure to tumor cells [10]: not affected
leukocyte sub-populations that bound C24D ([10]; PBMCs from healthy female donors, C24D conjugated to Alexa-488 dye): all 9 of the tested T, NK and monocyte sub-populations bound C24D
percentage of CD45+ gated PBMCs that bind C24D (double staining) ([10]; anti CD45 monoclonal antibody (CD45-APC) and C24D-Alexa-488 conjugated peptide): 100%
effect of C24D treatment on C24D binding to CD8 and NKG2D sub-populations exposed to MDA-MB-231 ([10]; p <0.05): reversed the decrease
phosphorylation of Lck Y394 [11]: increased, but not significant statistically
half-life [12]: 2.75 h
Lck, ZAP70 and VAV-1 activation in fresh PBMCs from healthy donors in the absence of tumors [13]: no effect
phosphorylation of Y394 in Lck ([14]; n = 3): increase
increase of the phosphorylation of VAV-1 versus control ([14]; n = 3, mean ± SD): 36.2 ± 4.0%
increase of the phosphorylation of Y493 in ZAP70 versus control ([14]; n = 3, mean ± SD): 50.13 ± 10.2%
